{"source": "paper PMC4433755", "about": "(Clinical cancer research : an official journal of the …, 2015)", "key": {"[1]": {"tested_on": "metabolism of JNJ-38877605 in human 12000×g liver supernatant", "assay_type": "in vitro ADME", "conditions": "5 μM 3H-JNJ-38877605, human 12000×g liver supernatant", "procedure,_shortened": "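5 μM 3H-labelled test compound incubated with human 12000×g liver supernatant, with and without specific inhibitors of aldehyde oxidase/CYP2C8 or of CYP-450. Metabolites identified by LC-MS and quantified via the 3H label. Read-out is % inhibition of formation of each metabolite and of summed metabolite formation.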"}, "[2]": {"assay": "phase I first-in-human dose escalation study, toxicity", "assay_type": "in vivo"}, "[3]": {"assay": "pharmacokinetics in humans, phase I study", "assay_type": "in vivo, human", "conditions": "patients", "procedure,_shortened": "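Patients received oral test compound once daily in 21-day cycles: 60 mg starting dose, with 10-40 mg OD levels added later. Blood was sampled at pre-specified times from cycle 1 day 1. Parent and N-desmethyl metabolite M2 were quantified in plasma. Cmax, tmax, t1/2, AUC and terminal elimination rate were calculated.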"}, "[4]": {"assay": "plasma metabolite profiling, rat", "assay_type": "in vivo", "conditions": "3H-JNJ-38877605 2.5 mg/kg, at about Cmax (1-4 h)"}, "[5]": {"assay": "plasma metabolite profiling, dog", "assay_type": "in vivo", "conditions": "3H-JNJ-38877605 2.5 mg/kg, at about Cmax (1-4 h)"}, "[6]": {"assay": "plasma metabolite profiling, rabbit", "assay_type": "in vivo", "conditions": "3H-JNJ-38877605 100 mg/kg, at about Cmax (1-4 h)"}, "[7]": {"assay": "plasma metabolite profiling, man", "assay_type": "in vivo, human", "conditions": "60 mg, at about Cmax (1-4 h)"}, "[8]": {"assay": "metabolite formation in human liver microsomes", "assay_type": "in vitro ADME", "conditions": "5 μM 3H-JNJ-38877605, 120 min", "procedure,_shortened": "(§1)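 Radiolabelled (3H) test compound was incubated with human liver subcellular fractions (microsomes or 12000 ×g supernatant). Metabolites were identified by LC-MS and quantified only where a reference standard or 3H label existed. Parallel incubations included specific inhibitors, quercetin (aldehyde oxidase/CYP2C8) or 1-aminobenzotriazole (CYP-450). Results were expressed as % inhibition of metabolite formation.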"}, "[9]": {"assay": "metabolite formation in human liver 12000 ×g supernatant", "assay_type": "in vitro ADME", "conditions": "5 μM 3H-JNJ-38877605, 120 min", "procedure,_shortened": "as §1"}, "[10]": {"assay": "1-month non-GLP toxicology study in male rabbit, post-mortem kidney changes", "assay_type": "in vivo", "conditions": "1-month dosing; for Basophilia, corticotubular with basement membrane thickening, incidence / Dilatation, collecting ducts with amorphous material, incidence / Dilation, corticotubular, extending towards cortex, incidence / Fibrosis, cortical, incidence / Hypertrophy, corticotubular; with spicules and multinucleated cells, incidence: N 4"}, "c-Met Kinase": {"target": "c-Met Kinase", "conditions": "read-out: IC50 for c-Met Kinase in vitro; cited from earlier work"}, "Fms": {"tested_on": "Fms", "conditions": "of 246 kinases tested; cited from earlier work"}, "[11]": {"conditions": "group 2: 50 mg/kg 3/week (150 mg/kg/week)"}, "[12]": {"conditions": "group 3: 100 mg/kg 1/week (100 mg/kg/week)"}, "[13]": {"conditions": "group 4: 200 mg/kg 1/week (200 mg/kg/week)"}, "[14]": {"conditions": "group 5: 100 mg/kg 3/week (300 mg/kg/week)"}, "[15]": {"conditions": "group 6: 50 mg/kg 1/day (350 mg/kg/week)"}}, "data": [{"smiles": "Nn1nnc2ccccc21", "note": "[1-aminobenzotriazole]", "values": [{"measurement": "% inhibition of metabolite formation, M1/M2", "setting": "[1]", "result": 58, "unit": "%"}, {"measurement": "% inhibition of metabolite formation, M3", "setting": "[1]", "result": 1, "unit": "%"}, {"measurement": "% inhibition of metabolite formation, M4", "setting": "[1]", "result": 70, "unit": "%"}, {"measurement": "% inhibition of metabolite formation, UD (sum of all metabolite formation)", "setting": "[1]", "result": 19, "unit": "%"}]}, {"smiles": "Cn1cc(-c2ccc3nnc(C(F)(F)c4ccc5ncccc5c4)n3n2)cn1", "note": "[JNJ-38877605]", "values": [{"measurement": "patients with grade 1 SCr increase", "setting": "[2]; 40 mg OD", "result": "2/3"}, {"measurement": "serum creatinine (SCr) increase, CTCAE grade", "setting": "[2]; 60 mg OD, all 5 subjects, asymptomatic", "result": "Grade 1"}, {"measurement": "time to SCr increase after start of treatment", "setting": "[2]; 60 mg OD, in 4 patients", "result": "2 to 3", "unit": "days"}, {"measurement": "glomerular filtration rate by Cr51 measurement", "setting": "[2]; 1 patient, 40 mg cohort, cycle 1 day 21 (98 pre-treatment)", "result": 45, "unit": "ml/min/1.73m^2"}, {"measurement": "decrease of glomerular filtration rate by Cr51 measurement", "setting": "[2]; 1 patient, 40 mg cohort, pre-treatment to cycle 1 day 21", "result": "> 50", "unit": "%"}, {"measurement": "renal toxicity", "setting": "[2]; 10 and 20 mg OD", "result": "no indication of renal toxicity"}, {"measurement": "accumulation after 21 days", "setting": "[3]; oral OD", "result": "virtually no accumulation"}, {"measurement": "plasma half-life", "setting": "[3]; oral", "result": "short"}, {"measurement": "time of Cmax after ingestion", "setting": "[3]; oral", "result": "1.5 to 4", "unit": "h"}, {"measurement": "concentration in plasma", "setting": "[4]", "result": 1466, "unit": "ngeq/ml"}, {"measurement": "concentration in plasma", "setting": "[5]", "result": 575, "unit": "ngeq/ml"}, {"measurement": "concentration in plasma", "setting": "[6]", "result": 22836, "unit": "ngeq/ml"}, {"measurement": "concentration in plasma", "setting": "[7]", "result": 111, "unit": "ngeq/ml"}, {"measurement": "formation of metabolites after incubation of JNJ-38877605", "setting": "[8]", "result": 12.8}, {"measurement": "formation of metabolites after incubation of JNJ-38877605", "setting": "[9]", "result": 26.0}, {"measurement": "Dilatation, collecting ducts with amorphous material, animals graded minimal", "setting": "[10]; [11]", "result": 3}, {"measurement": "Dilatation, collecting ducts with amorphous material, animals graded moderate", "setting": "[10]; [11]", "result": 0}, {"measurement": "Dilatation, collecting ducts with amorphous material, animals graded slight", "setting": "[10]; [11]", "result": 0}, {"measurement": "Kidney weights, fold change vs control", "setting": "[10]; [11]", "result": "×0.93 fold"}, {"measurement": "Basophilia, corticotubular with basement membrane thickening, incidence", "setting": "[10]; [11]", "result": 2}, {"measurement": "Dilatation, collecting ducts with amorphous material, incidence", "setting": "[10]; [11]", "result": 3}, {"measurement": "Dilation, corticotubular, extending towards cortex, incidence", "setting": "[10]; [11]", "result": 0}, {"measurement": "Fibrosis, cortical, incidence", "setting": "[10]; [11]", "result": 0}, {"measurement": "Hypertrophy, corticotubular; with spicules and multinucleated cells, incidence", "setting": "[10]; [11]", "result": 1}, {"measurement": "Dilatation, collecting ducts with amorphous material, animals graded minimal", "setting": "[10]; [12]", "result": 1}, {"measurement": "Dilatation, collecting ducts with amorphous material, animals graded moderate", "setting": "[10]; [12]", "result": 0}, {"measurement": "Dilatation, collecting ducts with amorphous material, animals graded slight", "setting": "[10]; [12]", "result": 3}, {"measurement": "Basophilia, corticotubular with basement membrane thickening, incidence", "setting": "[10]; [12]", "result": 2}, {"measurement": "Dilatation, collecting ducts with amorphous material, incidence", "setting": "[10]; [12]", "result": 4}, {"measurement": "Dilation, corticotubular, extending towards cortex, incidence", "setting": "[10]; [12]", "result": 0}, {"measurement": "Fibrosis, cortical, incidence", "setting": "[10]; [12]", "result": 0}, {"measurement": "Hypertrophy, corticotubular; with spicules and multinucleated cells, incidence", "setting": "[10]; [12]", "result": 3}, {"measurement": "Dilatation, collecting ducts with amorphous material, animals graded minimal", "setting": "[10]; [13]", "result": 0}, {"measurement": "Dilatation, collecting ducts with amorphous material, animals graded moderate", "setting": "[10]; [13]", "result": 1}, {"measurement": "Dilatation, collecting ducts with amorphous material, animals graded slight", "setting": "[10]; [13]", "result": 3}, {"measurement": "Dilation, corticotubular, extending towards cortex, animals graded minimal", "setting": "[10]; [13]", "result": 2}, {"measurement": "Dilation, corticotubular, extending towards cortex, animals graded slight", "setting": "[10]; [13]", "result": 1}, {"measurement": "Fibrosis, cortical, animals graded minimal", "setting": "[10]; [13]", "result": 0}, {"measurement": "Fibrosis, cortical, animals graded slight", "setting": "[10]; [13]", "result": 1}, {"measurement": "Kidney weights, fold change vs control", "setting": "[10]; [13]", "result": "×1.20 fold"}, {"measurement": "Basophilia, corticotubular with basement membrane thickening, incidence", "setting": "[10]; [13]", "result": 4}, {"measurement": "Dilatation, collecting ducts with amorphous material, incidence", "setting": "[10]; [13]", "result": 4}, {"measurement": "Dilation, corticotubular, extending towards cortex, incidence", "setting": "[10]; [13]", "result": 3}, {"measurement": "Fibrosis, cortical, incidence", "setting": "[10]; [13]", "result": 1}, {"measurement": "Hypertrophy, corticotubular; with spicules and multinucleated cells, incidence", "setting": "[10]; [13]", "result": 4}, {"measurement": "Dilatation, collecting ducts with amorphous material, animals graded minimal", "setting": "[10]; [14]", "result": 1}, {"measurement": "Dilatation, collecting ducts with amorphous material, animals graded moderate", "setting": "[10]; [14]", "result": 1}, {"measurement": "Dilatation, collecting ducts with amorphous material, animals graded slight", "setting": "[10]; [14]", "result": 2}, {"measurement": "Dilation, corticotubular, extending towards cortex, animals graded minimal", "setting": "[10]; [14]", "result": 2}, {"measurement": "Dilation, corticotubular, extending towards cortex, animals graded slight", "setting": "[10]; [14]", "result": 1}, {"measurement": "Fibrosis, cortical, animals graded minimal", "setting": "[10]; [14]", "result": 2}, {"measurement": "Fibrosis, cortical, animals graded slight", "setting": "[10]; [14]", "result": 0}, {"measurement": "Kidney weights, fold change vs control", "setting": "[10]; [14]", "result": "×1.13 fold"}, {"measurement": "Basophilia, corticotubular with basement membrane thickening, incidence", "setting": "[10]; [14]", "result": 3}, {"measurement": "Dilatation, collecting ducts with amorphous material, incidence", "setting": "[10]; [14]", "result": 4}, {"measurement": "Dilation, corticotubular, extending towards cortex, incidence", "setting": "[10]; [14]", "result": 3}, {"measurement": "Fibrosis, cortical, incidence", "setting": "[10]; [14]", "result": 2}, {"measurement": "Hypertrophy, corticotubular; with spicules and multinucleated cells, incidence", "setting": "[10]; [14]", "result": 4}, {"measurement": "Dilatation, collecting ducts with amorphous material, animals graded minimal", "setting": "[10]; [15]", "result": 0}, {"measurement": "Dilatation, collecting ducts with amorphous material, animals graded moderate", "setting": "[10]; [15]", "result": 2}, {"measurement": "Dilatation, collecting ducts with amorphous material, animals graded slight", "setting": "[10]; [15]", "result": 2}, {"measurement": "Dilation, corticotubular, extending towards cortex, animals graded minimal", "setting": "[10]; [15]", "result": 2}, {"measurement": "Dilation, corticotubular, extending towards cortex, animals graded slight", "setting": "[10]; [15]", "result": 1}, {"measurement": "Fibrosis, cortical, animals graded minimal", "setting": "[10]; [15]", "result": 1}, {"measurement": "Fibrosis, cortical, animals graded slight", "setting": "[10]; [15]", "result": 1}, {"measurement": "Basophilia, corticotubular with basement membrane thickening, incidence", "setting": "[10]; [15]", "result": 4}, {"measurement": "Dilatation, collecting ducts with amorphous material, incidence", "setting": "[10]; [15]", "result": 4}, {"measurement": "Dilation, corticotubular, extending towards cortex, incidence", "setting": "[10]; [15]", "result": 3}, {"measurement": "Fibrosis, cortical, incidence", "setting": "[10]; [15]", "result": 2}, {"measurement": "Hypertrophy, corticotubular; with spicules and multinucleated cells, incidence", "setting": "[10]; [15]", "result": 4}, {"measurement": "IC50", "setting": "c-Met Kinase", "result": 4.7, "unit": "nM"}, {"measurement": "selectivity for c-Met kinase relative to the next most potently inhibited kinase (Fms)", "setting": "Fms", "result": "> 833", "unit": "fold"}]}, {"smiles": "O=c1c(O)c(-c2ccc(O)c(O)c2)oc2cc(O)cc(O)c12", "note": "[Quercetin]", "values": [{"measurement": "% inhibition of metabolite formation, M1/M2", "setting": "[1]", "result": 75, "unit": "%"}, {"measurement": "% inhibition of metabolite formation, M3", "setting": "[1]", "result": 94, "unit": "%"}, {"measurement": "% inhibition of metabolite formation, M4", "setting": "[1]", "result": 73, "unit": "%"}, {"measurement": "% inhibition of metabolite formation, UD (sum of all metabolite formation)", "setting": "[1]", "result": 112, "unit": "%"}]}, {"smiles": "FC(F)(c1ccc2ncccc2c1)c1nnc2ccc(-c3cn[nH]c3)nn12", "note": "[M2]", "values": [{"measurement": "concentration in plasma", "setting": "[4]", "result": 136, "unit": "ngeq/ml"}, {"measurement": "concentration in plasma", "setting": "[5]", "result": 31, "unit": "ngeq/ml"}, {"measurement": "concentration in plasma", "setting": "[6]", "result": 6388, "unit": "ngeq/ml"}, {"measurement": "concentration in plasma", "setting": "[7]", "result": 3, "unit": "ngeq/ml"}]}]}
